# Data as given in ChEMBL document CHEMBL1135865, “Novel guanidine-based inhibitors of inosine monophosphate dehydrogenase” (Bioorg Med Chem Lett, 2002).
# Target: T1, Inosine-5'-monophosphate dehydrogenase 2 (Homo sapiens, UniProt P12268)
# Experiment: In vitro inhibition of Inosine-5'-monophosphate dehydrogenase 2.
# Procedure, shortened: (§1)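 Human type II IMPDH purified from E. coli expressing the gene; 40 nM enzyme, 400 µM IMP, 2 mM DTT in 0.1 M Tris, 0.1 M KCl, 3 mM EDTA pH 8.0; final DMSO 2.5%. Started with NAD (final 400 µM); after 2 h at 25 °C, NADH read at 340 nm.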
row,Structure (SMILES),IC50 [nM]
1,COc1cc(NC(=NC#N)Nc2cccc(CNC(=O)NCC3CCCO3)c2)ccc1-c1cnco1 (stereo not drawn),180
2,COc1cc(NC(=NC#N)Nc2cccc(CNC(=O)O[C@H]3CCOC3)c2)ccc1-c1cnco1,340
3,COc1cc(N/C(=N/c2cccnc2)NC#N)ccc1-c1cnco1,320
4,CCCCNC(=O)c1cccc(NC(=NC#N)Nc2ccc(-c3cnco3)c(OC)c2)c1,130
5,COc1cc(N/C(=N/c2cccc(C/N=C(\NC#N)Oc3ccccc3)c2)NC#N)ccc1-c1cnco1,16
6,COc1cc(NC(=NC#N)Nc2ccccc2C)ccc1-c1cnco1,2200
7,CCOC(=O)N=C(Nc1cccc(C)c1)Nc1ccc(-c2cnco2)c(OC)c1,740
8,CN/C(=N\c1ccc(-c2cnco2)c(OC)c1)Nc1cccc(C)c1,> 3000
9,COc1cc(N=C(N)NC(=O)c2ccccc2)ccc1-c1cnco1,800
10,COc1cc(NC(=NC#N)Nc2ccccc2)ccc1-c1cnco1,250
11,COc1cc(NC(=O)Nc2cccc(C)c2)ccc1-c1cnco1,19
12,COc1cc(N=C(NC(C)=O)Nc2cccc(C)c2)ccc1-c1cnco1,> 1000
13,COc1cc(NC(=NC#N)Nc2ccccn2)ccc1-c1cnco1,340
14,COc1cc(NC(=N)NC#N)ccc1-c1cnco1,330
15,COc1cc(NC(=NC#N)NCc2cccc(C)c2)ccc1-c1cnco1,1100
16,COc1cc(N/C(=N/C#N)Nc2ccc(C)cc2)ccc1-c1cnco1,1500
17,COc1cc(NC(=NC#N)Nc2cccc(C)c2)ccc1-c1cnco1,240
18,CON/C(=N\c1ccc(-c2cnco2)c(OC)c1)Nc1cccc(C)c1,660
19,COc1cc(NC(=NC#N)Nc2cccc(OCCOc3ccccc3)c2)ccc1-c1cnco1,380
20,COc1cc(N/C(=N/c2cccc(CO)c2)NC#N)ccc1-c1cnco1,280

# Tested on: CCRF-CEM
# Experiment: Inhibitory concentration against human T-lymphoblast CEM cell line (ATCC) by CEM proliferation assay.
# Format: functional, cell-based
# Procedure, shortened: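 CEM human T-lymphoblasts in RPMI 1640 with 10% heat-inactivated FBS plus penicillin/streptomycin, seeded 3000 cells/well with 0.5% DMSO. Compounds tested in triplicate from 10 uM top final concentration, 3-fold serial dilutions. Cells held 72 h in 5% CO2 humidified atmosphere. Viability measured by Alamar Blue (10% v/v, final 5 h), fluorescence at 530/590 nm.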
row,Structure (SMILES),IC50 [nM]
1,COc1cc(N/C(=N/c2cccc(C/N=C(\NC#N)Oc3ccccc3)c2)NC#N)ccc1-c1cnco1,410

# Target: T1, Inosine-5'-monophosphate dehydrogenase 2
# Experiment: The compound was tested for it's in vitro inhibitor potency against inosine monophosphate dehydrogenase II (IMPDH II)
# Procedure, shortened: as §1, with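 “nm. IC50 for 50% inhibition of NADH accumulation from 4-parameter logistic fit.” for “nm.”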
row,Structure (SMILES),IC50 [nM]
1,COc1cc(N=C(N)Nc2cccc(C)c2)ccc1-c1cnco1,> 3000
2,COc1cc(N/C(=N/C#N)Nc2cccc(CNC(=O)OCC3CCOC3)c2)ccc1-c1cnco1 (stereo not drawn),110
